20 compounds from ChEMBL document CHEMBL4368863, “Evaluation of novel N'-(3-hydroxybenzoyl)-2-oxo-2H-chromene-3-carbohydrazide derivatives as potential HIV-1 integrase inhibitors” (Medchemcomm, 2019) can be followed below.

For data set [1], the target named is Human immunodeficiency virus type 1 integrase (Human immunodeficiency virus 1, UniProt Q7ZJM1). The data set can be described thus: Inhibition of HIV1 subtype C recombinant integrase strand transfer activity preincubated for 45 mins with double-stranded biotinylated donor DNA followed by addition of double stranded FITC-labelled target DNA and measured after 60 mins relative to control.

Data set [2] is described as follows: Cytotoxicity against human HeLa cells assessed as cell viability at 25 uM after 48 hrs by resazurin dye-based fluorescence assay. The note with it: read-out: Activity. The gist of the method:
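HeLa cells seeded at 6.7 × 10^4 per well in DMEM with 10% foetal bovine serum and penicillin/streptomycin/amphotericin B. Grown 24 h at 37 °C, 5% CO2, then exposed to compound at 25 μM final for 48 h. Resazurin added and fluorescence read (Ex 560/Em 590 nm) after 2–4 h more. Viability expressed as % of no-compound control wells.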
(Alamar Blue is a resazurin reagent that responds to reducing activity.)

SMILES strings stand for the structures. Some results are limits rather than exact numbers.

One may read the IC50 as the concentration that gives 50% inhibition.

Human immunodeficiency virus type 1 integrase, sequence (Q7ZJM1 whole entry): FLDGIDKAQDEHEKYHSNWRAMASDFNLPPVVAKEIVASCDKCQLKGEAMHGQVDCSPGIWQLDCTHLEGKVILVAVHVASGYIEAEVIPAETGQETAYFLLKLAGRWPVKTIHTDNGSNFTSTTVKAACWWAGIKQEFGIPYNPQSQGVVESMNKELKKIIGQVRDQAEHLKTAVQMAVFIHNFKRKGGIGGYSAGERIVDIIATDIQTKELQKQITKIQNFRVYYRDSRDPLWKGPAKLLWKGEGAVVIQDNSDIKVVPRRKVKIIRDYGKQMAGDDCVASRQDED

Regarding `COc1ccc(O)c(C(=O)NNC(=O)c2cc3cccc(OC)c3oc2=O)c1`, the IC50 in data set [1] amounted to 901 nM. For the same compound, the viability at 48 h, 25 µM in data set [2] is above 70%.

`O=C(NNC(=O)c1cc2cc(Br)ccc2oc1=O)c1cc(Cl)ccc1O`: the IC50 in data set [1] amounted to 175 nM. In data set [2], the viability at 48 h, 25 µM is above 70%.

`COc1cccc2cc(C(=O)NNC(=O)c3cc(Cl)ccc3O)c(=O)oc12`: in data set [1], the IC50 worked out at 23 nM. In data set [2], the viability at 48 h, 25 µM was above 70%.

Regarding `COc1ccc(O)c(C(=O)NNC(=O)c2cc3cc(Br)ccc3oc2=O)c1`, the IC50 in data set [1] was found to be 163 nM. Besides, the viability at 48 h, 25 µM in data set [2] was above 70%.

`COc1cccc(C(=O)NNC(=O)c2cc3cc(Br)ccc3oc2=O)c1O`: the viability at 48 h, 25 µM in data set [2] was above 70%.

Regarding `COc1ccc(O)c(C(=O)NNC(=O)c2cc3ccccc3oc2=O)c1`, the IC50 in data set [1] came to 5800 nM. The viability at 48 h, 25 µM in data set [2] was above 70%.

Turning to `CCOc1cccc2cc(C(=O)NNC(=O)c3cc(OC)ccc3O)c(=O)oc12`, the 50% inhibitory concentration (IC50) in data set [1] was 592 nM. Moreover, the viability at 48 h, 25 µM in data set [2] was above 70%.

As to `O=C(NNC(=O)c1cc2cc(Cl)ccc2oc1=O)c1ccccc1O`, in data set [1], the IC50 was 13 nM. Moreover, the viability at 48 h, 25 µM in data set [2] was above 70%.

Regarding `O=C(NNC(=O)c1cc2ccccc2oc1=O)c1ccccc1O`, the IC50 in data set [1] was 70 nM. The viability at 48 h, 25 µM in data set [2] was above 70%.

As to `CCOc1cccc2cc(C(=O)NNC(=O)c3cc(Cl)ccc3O)c(=O)oc12`, the half-maximal inhibitory concentration (IC50) in data set [1] turned out to be 31 nM. Besides, the viability at 48 h, 25 µM in data set [2] was above 70%.

Take `CCOc1cccc2cc(C(=O)NNC(=O)c3ccccc3O)c(=O)oc12`: the IC50 in data set [1] is 104 nM. For the same compound, the viability at 48 h, 25 µM in data set [2] was above 70%.

As to `CCOc1cccc2cc(C(=O)NNC(=O)c3cccc(OC)c3O)c(=O)oc12`, the viability at 48 h, 25 µM in data set [2] is above 70%.

On to `O=C(NNC(=O)c1cc2ccccc2oc1=O)c1cc(Cl)ccc1O`, for which the IC50 in data set [1] was found to be 33 nM. Besides, the viability at 48 h, 25 µM in data set [2] is above 70%.

As to `COc1cccc(C(=O)NNC(=O)c2cc3cc(Cl)ccc3oc2=O)c1O`, the viability at 48 h, 25 µM in data set [2] was above 70%.

`COc1cccc(C(=O)NNC(=O)c2cc3cccc(OC)c3oc2=O)c1O`: in data set [2], the viability at 48 h, 25 µM was above 70%.

As for `COc1ccc(O)c(C(=O)NNC(=O)c2cc3cc(Cl)ccc3oc2=O)c1`, in data set [1], the half-maximal inhibitory concentration (IC50) is 605 nM. In addition, the viability at 48 h, 25 µM in data set [2] is above 70%.

Consider `O=C(NNC(=O)c1cc2cc(Br)ccc2oc1=O)c1ccccc1O`, for which the IC50 in data set [1] amounted to 14 nM. In addition, in data set [2], the viability at 48 h, 25 µM is above 70%.

In the case of `O=C(NNC(=O)c1cc2cc(Cl)ccc2oc1=O)c1cc(Cl)ccc1O`, the IC50 in data set [1] came out at 41 nM. Besides, the viability at 48 h, 25 µM in data set [2] was above 70%.

On to `COc1cccc2cc(C(=O)NNC(=O)c3ccccc3O)c(=O)oc12`, for which the IC50 in data set [1] came out at 47 nM. Also, the viability at 48 h, 25 µM in data set [2] is above 70%.

`COc1cccc(C(=O)NNC(=O)c2cc3ccccc3oc2=O)c1O`: the viability at 48 h, 25 µM in data set [2] is above 70%.
